Bioassay records (PubChem)
Insulin prom inh: TRM-6 insulin promoter activity inhibition | TRM-6 cells (human fetal islet line), insulin promoter-eGFP reporter, imaging; reporter expression induced with tamoxifen | inhibition, % at 2 µM | 0.9% of 130,000 active;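 active means inhibition above the mean plus 3 SD, with well images judged a real hit on visual review, cut at about 60% in these data, passing the limit was not always enough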
NPY2 pot ag: potentiates or activates human NPY-Y2 receptor | P49146 | cells expressing NPY-Y2, potentiator/agonist read-out | activation, % at 3.6 µM | 0.45% of 220,000 active | AID 1359; in the data active means activation above about 27%;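 further: cells stimulated with NPY near EC25 plus isoproterenol at EC100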
Target sequence (P49146 whole entry, looked up): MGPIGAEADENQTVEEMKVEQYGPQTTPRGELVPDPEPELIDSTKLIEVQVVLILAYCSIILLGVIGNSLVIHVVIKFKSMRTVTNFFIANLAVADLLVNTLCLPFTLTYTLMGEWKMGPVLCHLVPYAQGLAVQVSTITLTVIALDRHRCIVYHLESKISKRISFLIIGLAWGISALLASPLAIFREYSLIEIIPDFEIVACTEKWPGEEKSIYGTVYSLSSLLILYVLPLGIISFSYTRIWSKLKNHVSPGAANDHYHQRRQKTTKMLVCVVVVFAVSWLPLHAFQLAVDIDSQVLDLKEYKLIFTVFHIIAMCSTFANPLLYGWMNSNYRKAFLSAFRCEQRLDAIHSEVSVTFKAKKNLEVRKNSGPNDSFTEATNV
NPY-Y1 PAM-ag: potentiators or agonists of human neuropeptide Y receptor Y1; NPY-Y1 expressing cells, potentiator/agonist activation; activation, % at 3.6 µM; 0.37% of 220,000 active; AID 1304; in the data active means activation above about 33%, passing the limit was not always enough;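 further: cells stimulated with NPY at EC10 then isoproterenol at EC100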
NPY Y1 blocker: antagonists of human neuropeptide Y receptor Y1. P25929. inhibition, % at 3.6 µM. AID 1040. HEK293-CNG Y1 cells, membrane potential fluorescence; NPY at EC95, then isoproterenol. 1% of 200,000 active;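 active means inhibition above the campaign mean inhibition of all tested compounds plus 3 SD, cut at about 20% in these data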
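Material: Y1- and CNG-channel-expressing HEK293 cells / Probe or stimulus: NPY 25 nM then isoproterenol 1 µM plus Ro 20-1724 25 µM / Doses: 3.6 µM single dose, DMSO 0.4% / Schedule: compound incubation 1 h at room temperature, readout 45 min post-stimulation / Signal: membrane potential fluorescence / Benchmarks: isoproterenol-only wells as full block versus NPY-plus-isoproterenol wells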
RAM network inh: blocks the yeast RAM network | S. cerevisiae dse1pr::URA3 reporter, 5-FOA growth OD615, 2 d; analog-sensitive cbk1-as2 kinase mutant strain | inhibition, % at 50 µM | 1.8% of 190,000 active;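 active means inhibition above a set limit, 3 SD over mean compound inhibition, cut at about 8.4% in these data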;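 further: inhibition rescues growth on 5-FOA so higher OD means more RAM inhibition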
NPY-Y2 antag: blocks the human neuropeptide Y Y2 receptor. AID 793. 0.99% of 140,000 active. NPY-Y2 expressing cells, antagonist mode. inhibition, % at 2.7 µM; in the data active means inhibition above about 17%
RAM efflux-def: restores 5-FOA growth of efflux-deficient yeast; shares compounds with RAM network inh; S. cerevisiae efflux-deficient reporter strain, 5-FOA growth OD615, 2 days; max inhibition, %; 1,200 tested, under 10 active; call rule not given here
Large screens that a line does not name were inactive (follow-up assays come after a bar, where shown). Shown are actives, neighbours in structure and some others; about 3.8% of the full set was active somewhere.

CCOC(=O)c1c(NC(=O)CN2CCCc3ccccc32)sc(C)c1C	RAM network inh 14 | RAM efflux-def inactive
Cc1cc(C)c(S(=O)(=O)NC(C)C)c(C)c1-n1cnnn1	none (no result: Insulin prom inh, NPY-Y2 antag)
COc1ccccc1-c1cc(C(F)(F)F)nc(N2CCN(c3ccccc3)CC2)n1	RAM network inh 13 | RAM efflux-def inactive
O=C(CSc1nnc(-c2ccccn2)n1Cc1ccco1)c1ccc(Cl)cc1	none
N#Cc1nc(COc2ccccc2Cl)oc1N1CCCC1	none (no result: NPY-Y2 antag)
CC(C)Oc1ccccc1OCCCCn1cnc2ccccc2c1=O	RAM network inh 14 (no result: Insulin prom inh, NPY-Y2 antag) | RAM efflux-def inactive
N#CCCCSc1nnc(-c2ccc(Cl)cc2)n1-c1ccccc1	RAM network inh 15 (no result: Insulin prom inh) | RAM efflux-def inactive
CCOCCCNC(=O)C1CCCN1C(=O)Nc1ccccc1[N+](=O)[O-] (stereo not given)	none (no result: NPY-Y2 antag)
O=C(COc1cccc(F)c1)N1c2ccccc2Sc2ccccc21	Insulin prom inh 79, RAM network inh 15 | RAM efflux-def inactive
Cc1ccc2nc(-c3ccc(NC(=O)CSc4nccc(=O)[nH]4)cc3)sc2c1	RAM network inh 12 (no result: NPY-Y2 antag) | RAM efflux-def inactive
O=C(OCC#CCSc1nnc(-c2cccc3ccccc23)o1)c1cccs1	RAM network inh 14 | RAM efflux-def inactive
Cc1ccc(NC(=O)COS(=O)c2ccc(C)cc2)cc1 (stereo not given)	none
C=CCn1c(C)cc(C(=O)COC(=O)/C=C/c2cccc(OC)c2)c1C	RAM network inh 20 (no result: NPY-Y2 antag) | RAM efflux-def inactive
COc1ccc(C)cc1S(=O)(=O)N(CC(=O)NCc1ccc(Cl)cc1)Cc1ccccc1	RAM network inh 12 | RAM efflux-def inactive
CCOC(=O)C1=C(C)N(CCCCCC(=O)O)C(=O)NC1c1ccccc1Cl (stereo not given)	none
Cc1ccc(/C=N/NC(=O)CCCOc2ccc(Cl)cc2Cl)cc1	RAM network inh 12 | RAM efflux-def inactive
CC(C)c1ccc(/C=C(\c2nc3ccccc3[nH]2)S(=O)(=O)c2ccccc2)cc1	RAM network inh 19 | RAM efflux-def inactive
O=C(Nc1ccccc1Cc1ccccc1)c1oc2ccccc2c1COc1ccccc1	RAM network inh 12 | RAM efflux-def inactive
COc1cccc(-c2nc(=S)c3c(n2Cc2ccco2)CCCC3)c1	RAM network inh 14 | RAM efflux-def inactive
Cc1cccc(NC2=Nc3ccccc3N3C2=Nc2c(c(C)nn2-c2ccccc2)C3c2ccc(O)c(O)c2)c1 (stereo not given)	RAM network inh 12 | RAM efflux-def inactive
O=C1CCN(C2CCN(Cc3nc(Cc4ccccc4F)no3)CC2)CCN1	none (no result: Insulin prom inh, NPY-Y2 antag)
COc1ccc(Cc2nc(-c3ccc(-n4cccc4)cc3)no2)cc1OC	RAM network inh 12 (no result: Insulin prom inh) | RAM efflux-def inactive
O=C(COC(=O)c1cc(-c2ccc(F)cc2)nc2ccccc12)NCC1CCCO1 (stereo not given)	none (no result: NPY-Y2 antag)
CCOC(=O)c1c(NC(=O)CN2CCCc3ccccc32)sc(C)c1CC	RAM network inh 15 | RAM efflux-def inactive
COc1ccc(/C=C/C(=O)c2c(O)c(OC)c3occc3c2OC)cc1	RAM network inh 12 (no result: Insulin prom inh, NPY-Y2 antag) | RAM efflux-def inactive
N#Cc1nc(Cc2ccccc2)oc1N1CCC(Cc2ccccc2)CC1	RAM network inh 13 | RAM efflux-def inactive
O=C(NNC(=O)C1[C@H]2CCCC[C@@H]12)Nc1cccc2ccccc12 (stereo not given in full)	none (no result: Insulin prom inh, NPY Y1 blocker, RAM network inh, NPY-Y2 antag)
COc1ccc(OC)c(NC(=O)c2ccno2)c1	none (no result: NPY-Y2 antag)
Fc1ccc(CSc2nnc(Cc3sc(-c4ccccc4)nc3-c3ccccc3)o2)cc1	RAM network inh 22 | RAM efflux-def inactive
O=C(CSc1ccc2nnc(CCNC(=O)c3ccccc3)n2n1)Nc1ccccc1F	none (no result: Insulin prom inh, NPY-Y2 antag)
COc1cccc(-c2nnc(SCC(=O)Nc3ccc(OC)c(OC)c3)n2N)c1	RAM network inh 12 (no result: Insulin prom inh) | RAM efflux-def inactive
COCCn1c(C(=O)N2CCCC2)cc2c1C[C@H]1CN(C(=O)c3ccccc3)[C@@](Cc3ccc(F)cc3)(C(=O)OC)[C@@H]21	none
COc1ccc(CNc2oc(Cc3cccc4ccccc34)nc2C#N)cc1	RAM network inh 13 (no result: Insulin prom inh) | RAM efflux-def inactive
O=C(N/N=C/c1ccncc1)c1ccc(NS(=O)(=O)c2cccs2)cc1	none (no result: NPY-Y2 antag)
COc1cc(CNn2c(C)n[nH]c2=S)cc(Cl)c1OCc1ccc(F)cc1	RAM network inh 12 | RAM efflux-def inactive
COc1ccc(CC(=O)Nc2nnc(C(C)C)s2)cc1OC	none (no result: NPY-Y2 antag)
COc1ccc(C(=O)CSc2nc(C(C)(C)C)nc3ccccc23)cc1	RAM network inh 13 (no result: Insulin prom inh, NPY-Y2 antag) | RAM efflux-def inactive
COc1ccc(OC)c2[nH]c(=O)c(CCNC(=O)c3ccc(S(=O)(=O)N4CCCCC4)cc3)cc12	none (no result: Insulin prom inh)
CCCC1S/C(=N/N=C/c2ccc(C)cc2)N(Cc2ccc(OC)cc2)C1=O (stereo not given)	RAM network inh 12 | RAM efflux-def inactive
Cc1cc2ncn(C(=O)c3c(-c4c(Cl)cccc4Cl)noc3C)c2cc1C	none (no result: Insulin prom inh)
Cc1ccc(C2(c3noc(CN4CCC(C(=O)N5CCOCC5)CC4)n3)CCCC2)cc1	none (no result: Insulin prom inh, NPY-Y2 antag)
COc1ccccc1NS(=O)(=O)c1cc(NC(=O)CCC2CCCC2)ccc1N1CCOCC1	none (no result: Insulin prom inh, NPY-Y2 antag)
O=C(CN1C(=O)C2CC=CCC2C1=O)N1CCN(c2ccc([N+](=O)[O-])cc2)CC1 (stereo not given)	none (no result: Insulin prom inh, NPY Y1 blocker, RAM network inh, NPY-Y2 antag)
CCOC(=O)c1cc(CC)sc1NC(=O)c1ccc2c(c1)OCCO2	none (no result: Insulin prom inh)
Cc1ccc(NC2=Nc3ccccc3N3C2=Nc2c(c(C)nn2-c2ccccc2)C3c2ccc(O)c(O)c2)cc1 (stereo not given)	RAM network inh 11 | RAM efflux-def inactive
O=[N+]([O-])c1cccc(S(=O)(=O)Nc2nc3ccccc3nc2Nc2cccc(S(=O)(=O)N3CCCCC3)c2)c1	none (no result: Insulin prom inh)
Cc1ccc(N/N=C/c2c(C)c(C#N)c(=O)n(C)c2O)cc1C	RAM network inh 13 (no result: Insulin prom inh, NPY-Y2 antag) | RAM efflux-def inactive
Cn1c(=O)cc(OCCCC(=O)NCc2ccc(F)cc2Cl)c2ccccc21	RAM network inh 16 (no result: NPY-Y2 antag) | RAM efflux-def inactive
CCOc1ccc(-c2n[nH]c(C)c2Oc2ccc(OC)cc2)c(O)c1	none (no result: Insulin prom inh)
Cn1c(N=Nc2ccc(N3CCOCC3)cc2)[n+](C)c2ccccc21	RAM network inh 13 (no result: Insulin prom inh, NPY-Y2 antag) | RAM efflux-def inactive
CC(C)C[C@H](NC(=O)c1nc[nH]c1C(=O)NCc1ccccc1)C(=O)OCc1ccccc1	RAM network inh 14 (no result: Insulin prom inh, NPY-Y2 antag) | RAM efflux-def inactive
CN(Cc1ccccc1)C(=O)c1[nH]cnc1C(=O)N[C@@H](Cc1ccccc1)C(=O)OCc1ccccc1	RAM network inh 12 (no result: Insulin prom inh, NPY-Y2 antag) | RAM efflux-def inactive
O=C(CN1CCN(c2ccccc2)CC1)Nc1cccc([N+](=O)[O-])c1	none (no result: NPY-Y2 antag)
C=CCOC(=O)/C(=C/c1cccc2ccccc12)NC(=O)c1ccccc1	RAM network inh 42 | RAM efflux-def inactive
